# According to ChEMBL document CHEMBL1123302, “Antagonists of substance P. Further modifications of substance P antagonists obtained by replacing either positions 7, 9 or 7, 8 and 11 of SP with D-amino acid residues” (J Med Chem, 1986):
# Key:
# [1] = biological target: Substance-P receptor (Cavia porcellus) (UniProt P30547); experiment: Antagonistic activity against Substance P receptor in guinea pig ileum at concentration of 1 uM.; format: functional, tissue-based
# How it was run: (§1)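 Distal ileum from Dunkin-Hartley guinea pigs (300-350 g, both sexes), held in a 5-mL bath of Krebs solution at 37 °C gassed with 95% O2/5% CO2. Agonist dose-response curves ran on a 3-min cycle with 1-min contact, then washout. Dose ratio = agonist EC50 with antagonist / EC50 alone. At least two preparations per compound; ratios below two were taken as insignificant.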
# [2] = biological target: Substance-P receptor (Rattus norvegicus) (UniProt P14600); experiment: Antagonistic activity against Substance P(6-11) receptor in rat spinal cord at concentration of 43 uM.
# Sequence of Substance-P receptor (Rattus norvegicus) (P14600 whole entry, looked up): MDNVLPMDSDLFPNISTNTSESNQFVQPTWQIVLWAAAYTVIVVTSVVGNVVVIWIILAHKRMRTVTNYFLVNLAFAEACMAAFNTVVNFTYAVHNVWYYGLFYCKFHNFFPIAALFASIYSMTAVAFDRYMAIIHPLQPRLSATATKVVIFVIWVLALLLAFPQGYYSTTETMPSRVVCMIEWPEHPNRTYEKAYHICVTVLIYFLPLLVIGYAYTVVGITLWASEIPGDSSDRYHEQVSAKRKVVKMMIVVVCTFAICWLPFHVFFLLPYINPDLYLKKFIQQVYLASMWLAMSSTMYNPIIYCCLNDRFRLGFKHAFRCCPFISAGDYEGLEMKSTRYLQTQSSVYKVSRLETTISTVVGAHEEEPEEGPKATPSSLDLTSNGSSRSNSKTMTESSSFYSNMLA
# [3] = biological target: Substance-P receptor (Cavia porcellus) (UniProt P30547); experiment: Antagonistic activity against Substance P(6-11) receptor in guinea pig ileum at concentration of 4.5 uM.; format: functional, tissue-based; how it was run: as §1
# [4] = biological target: Substance-P receptor (Rattus norvegicus) (UniProt P14600); experiment: Antagonistic activity against Substance P(6-11) receptor in rat spinal cord at concentration of 21 uM.
# [5] = biological target: Substance-P receptor (Rattus norvegicus) (UniProt P14600); experiment: Antagonistic activity against Substance P receptor in rat spinal cord at concentration of 21 uM.
# Substance-P receptor = Substance-P receptor (Rattus norvegicus, UniProt P14600); experiment: Compound was evaluated for the histamine releasing activity of the Substance P from isolated rat peritoneal mast cells using the procedure of Fretwell et al; format: functional, cell-based
# Sequence of Substance-P receptor (P14600 whole entry): as the sequence (P14600 whole entry, looked up) above
# How it was run: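 Histamine release from isolated rat peritoneal mast cells, method of Fretwell et al. Dose-response curves were built over a range of concentrations, and EC50 values were calculated from the curves.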
# [6] = biological target: Metabotropic glutamate receptor 3 (Rattus norvegicus) (UniProt P31422); experiment: Antagonistic activity against Glutamate receptor in rat spinal cord at concentration of 21 uM.; format: functional, tissue-based
# Sequence of Metabotropic glutamate receptor 3 (Rattus norvegicus) (P31422 23-879 limits assumed): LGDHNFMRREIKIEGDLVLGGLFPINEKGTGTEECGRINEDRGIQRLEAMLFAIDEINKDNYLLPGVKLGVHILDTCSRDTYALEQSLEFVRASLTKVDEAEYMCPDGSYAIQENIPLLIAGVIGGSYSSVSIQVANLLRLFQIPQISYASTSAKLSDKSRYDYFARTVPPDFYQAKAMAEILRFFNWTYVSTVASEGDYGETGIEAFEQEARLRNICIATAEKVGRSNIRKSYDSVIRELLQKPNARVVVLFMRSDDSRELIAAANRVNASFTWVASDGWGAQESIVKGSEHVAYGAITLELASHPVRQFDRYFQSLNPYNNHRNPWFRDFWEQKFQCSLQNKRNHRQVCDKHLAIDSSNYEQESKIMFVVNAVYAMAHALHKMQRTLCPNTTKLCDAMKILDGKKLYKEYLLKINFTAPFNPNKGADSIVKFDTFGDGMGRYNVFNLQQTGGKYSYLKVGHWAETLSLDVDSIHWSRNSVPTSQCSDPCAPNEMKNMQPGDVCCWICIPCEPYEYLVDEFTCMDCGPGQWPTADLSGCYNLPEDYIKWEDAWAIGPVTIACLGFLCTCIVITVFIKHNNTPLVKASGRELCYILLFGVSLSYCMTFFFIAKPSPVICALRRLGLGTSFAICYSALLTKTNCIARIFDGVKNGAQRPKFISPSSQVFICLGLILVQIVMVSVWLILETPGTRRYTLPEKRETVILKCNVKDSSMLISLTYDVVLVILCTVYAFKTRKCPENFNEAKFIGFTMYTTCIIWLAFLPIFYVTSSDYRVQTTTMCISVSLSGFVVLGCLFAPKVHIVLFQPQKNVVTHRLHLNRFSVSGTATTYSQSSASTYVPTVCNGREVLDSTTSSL
# How it was run: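 Neonatal rat spinal cord, hemisected sagittally, superfused at 1 mL/min with oxygenated Krebs-Henseleit medium containing 0.5% urethane at room temperature. Agonists were given in 2-mL doses in the superfusate. Antagonist was superfused continuously for at least 15 min before agonist retesting. Read-out was ventral root depolarization (DC potential, ventral root vs cord body), measured as amplitude and area of response.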
# [7] = biological target: Substance-P receptor (Rattus norvegicus) (UniProt P14600); experiment: Antagonistic activity against Substance P receptor in rat spinal cord at concentration of 43 uM.
# [8] = biological target: Substance-P receptor (Cavia porcellus) (UniProt P30547); experiment: Antagonistic activity against Substance P receptor in guinea pig ileum at concentration of 4.5 uM.; format: functional, tissue-based; how it was run: as §1
# [9] = biological target: Substance-P receptor (Cavia porcellus) (UniProt P30547); experiment: Antagonistic activity against Substance P(6-11) receptor in guinea pig ileum at concentration of 1 uM.; format: functional, tissue-based; how it was run: as §1
# Sequence of Substance-P receptor (Cavia porcellus) (P30547 whole entry): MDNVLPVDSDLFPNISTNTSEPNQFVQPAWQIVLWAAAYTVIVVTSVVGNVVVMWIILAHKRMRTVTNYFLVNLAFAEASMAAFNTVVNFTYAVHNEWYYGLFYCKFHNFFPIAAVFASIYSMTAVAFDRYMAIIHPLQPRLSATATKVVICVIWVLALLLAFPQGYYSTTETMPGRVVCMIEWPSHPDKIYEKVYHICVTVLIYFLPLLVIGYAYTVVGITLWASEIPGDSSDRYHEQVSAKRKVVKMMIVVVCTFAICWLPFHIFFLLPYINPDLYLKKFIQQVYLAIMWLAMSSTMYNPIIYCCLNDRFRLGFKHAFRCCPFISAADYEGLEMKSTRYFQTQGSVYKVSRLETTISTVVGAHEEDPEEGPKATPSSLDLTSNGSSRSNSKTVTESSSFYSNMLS
smiles,measurement,setting,value
COC(=O)[C@H](CCSC)NC(=O)[C@H](CC(C)C)NC(=O)[C@@H](Cc1c[nH]c2ccccc12)NC(=O)[C@H](Cc1ccccc1)NC(=O)[C@@H](Cc1ccccc1)NC(=O)[C@H](CCCCNC(=O)OCc1ccccc1)NC(=O)[C@H](CC(N)=O)NC(=O)[C@@H]1CCCN1C(=O)[C@H](CCCCNC(=O)OCc1ccccc1)NC(=O)[C@@H]1CCCN1C(=O)[C@H](CCCN=C(N)N)NC(=O)OCc1ccccc1,Activity,[1],5 dose ratio
same,Change in amplitude response,[2],-54%
same,Activity,[3],10.8 dose ratio
same,Change in amplitude response,[4],-44%
same,Change in amplitude response,[5],17%
same,IC50,Substance-P receptor,> 500 µM
same,Change in amplitude response,[6],-15%
same,Change in amplitude response,[7],0%
same,Activity,[8],11.4 dose ratio
same,Activity,[9],9.3 dose ratio
